Screens: PubChem, several laboratories
procasp3 activ: procaspase-3 (human) activation | P42574 | recombinant procaspase-3 D3A, Ac-DEVD-pNA absorbance 405 nm | activation, % at 8.5 µM | hit rate 0.11% among 330,000 | AID 463141;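 active = activation above the mean of all tested compounds plus 3 SD, cut at about 21% in these data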
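Assay system – Procaspase-3 D3A mutant, all three cleavage aspartates alanine · Controls – DMSO-only low control, 5 µM PC-3 D3A high control · Schedule – 1 h compound preincubation, 2 h substrate hydrolysis at 25 °C · Signal – 405 nm absorbance of p-nitroaniline, reads at 0 and 120 min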
PLCg1 inh: inhibitors of human phospholipase C gamma1; purified PLC-gamma1, fluorogenic substrate, fluorescence; inhibition, % at 12.2 µM; P19174; hit rate 0.84% among 370,000; in the data active = inhibition above about 9.5%
sPLA2-III inh: Blocks human group III sPLA2 activity; Q9NZ20; QFRET BODIPY PC-A2 liposome hydrolysis, fluorescence; inhibition, % at 12.2 µM; hit rate 0.56% among 370,000;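 active = inhibition above mean plus 3 SD of compounds lying within the high and low control bounds, cut at about 19% in these data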
Arr AP2 block: human beta-arrestin and AP2 interaction inhibition. FITC-arrestin peptide / GST-AP2 beads, flow cytometry; AP2 beta2 appendage carries R879A mutation. inhibition, % at 10 µM. hit rate 0.31% among 340,000;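 active = inhibition above a set limit, near 3 SD of compounds lacking own fluorescence, cut at about 54% in these data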
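system = GST-tagged AP2 beta2-adaptin appendage (R879A) on 4 µm glutathione beads | reagent = FITC-labelled arrestin peptide probe, 50 nM final | schedule = compound with beads 12 min RT, then probe 1 h RT | signal = HyperCyt-sampled flow cytometry, FL1 channel, ex 488/em 535 nm | read-out = percent response from loss of bead-bound FITC fluorescence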
PLCb3 inh: PLC-beta3 (human) inhibition, primary screen. Q01970. Purified PLC-beta3, fluorogenic substrate, fluorescence. inhibition, % at 12.2 µM. hit rate 0.18% among 370,000. AID 720704; in the data active = inhibition above about 11%
procasp7 counter: counter-screen for procaspase-3 activators: activators of human procaspase-7; P55210; recombinant procaspase-7, Ac-DEVD-pNA absorbance 405 nm; D23A/D198A/D206A triple mutant, cannot self-cleave; scale: DMSO 0, 5 µM enzyme 100; activation, % at 8.5 µM; hit rate 0.093% among 330,000; AID 463210;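 active = percent activation above the screen-wide mean plus 3 SD, cut at about 25% in these data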
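buffer or medium = Zinc-free HEPES/NaCl buffer, pH 7.4 | material = Procaspase-7 triple mutant (PC-7 D3A) | input = 2 µM procaspase-7 mutant as dispensed | signal = Epi-absorbance of released pNA at 405 nm, two timepoints | timing = 1 h preincubation, 2 h reaction | replicates = singlicate compound testing | evaluation = % activation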
Arr-AP2 CP1: blocks beta-arrestin peptide binding to human AP2; shares compounds with Arr AP2 block; GST-AP2 beads, FITC arrestin peptide binding, flow cytometry; GST-fused beta2-adaptin appendage, R879A mutant; inhibition, % at 10 µM; hit rate 2% among 1,300;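 active = inhibition above a set limit, roughly 3 SD of non-fluorescent compound noise, cut at about 38% in these data; inactive = inhibition at or below that limit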;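 note: loss of bead fluorescence from 50 nM FITC arrestin peptide bound to appendage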
GST GSH counter: disrupts GST binding to glutathione beads, arrestin-AP2 artifact; AID 588338; inhibition, % at 10 µM; GST-fluorescein binding to GSH beads, fluorescence, counter-screen; hit rate 2% among 1,300; shares compounds with Arr AP2 block;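 active = inhibition above 50%, about 3 SD of the inhibition seen with non-fluorescent compounds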;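 note: fluorescein maleimide labelled GST captured on 4 micron glutathione beads; higher means more loss of bead fluorescence from quenching or blocked binding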
A number is an active result; n = inactive; x = no result given. In the library only some 1.9% were active in any assay of this set; here they are far more common.

SMILES	procasp3 activ	PLCg1 inh	sPLA2-III inh	Arr AP2 block	PLCb3 inh	procasp7 counter	Arr-AP2 CP1	GST GSH counter
COc1ccc(CCN(C)C(=O)c2cc(-c3ccccc3)nc3ccc(C)cc23)cc1OC	n	n	n	67	n	n	n	n
COc1ccccc1/C=N/NC(=O)c1c(-c2ccccc2)noc1C	n	n	n	n	n	n	x	x
CCn1c2ccccc2c2cc(NC(=O)CSc3nnc(-c4ccccc4)n3Cc3ccco3)ccc21	x	n	n	x	n	x	x	x
CCN(CC)c1ccc(NS(=O)(=O)c2ccc(-c3ccc(=O)[nH]n3)o2)c(C)c1	n	n	n	57	n	n	n	n
COc1cccc(CN2C(=O)CCC2(C)C(=O)NC2CCCCC2)c1 (stereo not drawn)	n	n	n	n	n	n	x	x
N#CCC[C@@H]1CC[C@]2(CCCN(S(=O)(=O)C3CCCCC3)C2)O1	x	n	n	x	n	x	x	x
CCCCCCCCCCCCCCCC[n+]1ccc(C(N)=O)cc1	n	n	n	n	n	n	x	x
O=C(CSc1cccc[n+]1[O-])NC(=O)c1ccc(OC(F)F)cc1	n	n	n	54.3	n	n	n	n
COc1ccc(-c2nn(-c3ccccc3)cc2C(=O)N(C)C)cc1	n	n	n	60	n	n	n	n
COc1ccc(S(=O)(=O)N(CC(=O)NC2CCCCC2)c2ccc(F)cc2)cc1	n	n	n	n	n	n	x	x
CC1CCCC(NC(=O)CN2CCN(S(=O)(=O)c3ccc(Br)s3)CC2)C1C (stereo not drawn)	x	n	n	63.6	n	x	n	n
COc1ccccc1-n1cnc2c(c1=O)c1nc3ccccc3nc1n2CCc1ccccc1	n	n	n	72.9	n	n	n	68.1
O=[N+]([O-])c1ccc(CN2CCN(c3ccc4ccccc4n3)CC2)cc1	n	n	n	54	n	n	n	n
CC(C)CN1C[C@@H]2CSCCS(=O)(=O)N2C1=O	x	n	n	x	n	x	x	x
CCN(CC)S(=O)(=O)c1ccc2c(c1)nc(CCC(=O)Nc1cccc(C(F)(F)F)c1)n2CC	n	n	n	85	n	n	n	n
O=C(OCC#CCSc1nnc(-c2cccc3ccccc23)o1)c1cccc(F)c1	x	n	n	x	n	x	x	x
CCn1c(=O)n(CC(=O)Nc2cc(OC)ccc2OC)c(=O)c2ccccc21	n	n	n	n	n	n	n	n
C=CCN1C(=O)[C@H](CC(=O)NCc2cccc(C(F)(F)F)c2)[C@@]2(C(=O)OCC)CCCC=C12	x	n	n	x	n	x	x	x
Cc1ccc(NS(=O)(=O)c2ccc3c(c2)CCN3C(=O)CCC(=O)O)cc1Cl	n	n	n	n	n	n	x	x
CCCCCCCCN1C(=O)[C@@H](CC(=O)NCCCCc2ccccc2)C[C@@]2(C(=O)OC)C1=C[C@H](COCc1ccccc1)O[C@@H]2C	x	n	n	x	n	x	x	x
O=[N+]([O-])c1ccc(Nc2ccccc2)c2nonc12	n	n	n	n	n	n	x	x
CCOC(=O)C1CCN(c2cc3c(cc2NC(=O)c2ccccc2F)n(C)c(=O)n3C)CC1	n	n	n	n	n	n	n	n
COc1cc(C(=O)OCCNC(=O)c2cccnc2)cc(OC)c1OC	n	n	n	58.3	n	n	n	n
CCCCNC(=O)C[C@H]1C[C@@]2(C(=O)OCC)CCCC3=C2N(CCC3)C1=O	x	n	n	x	n	x	x	x
c1ccc(-c2c[nH]c3cccc(C4CCCCC4)c23)cc1	x	n	n	x	n	x	x	x
SMILES	procasp3 activ	PLCg1 inh	sPLA2-III inh	Arr AP2 block	PLCb3 inh	procasp7 counter	Arr-AP2 CP1	GST GSH counter
C=CCSc1nnc(-c2cccc3ccccc23)o1	n	n	n	n	n	n	x	x
CCC[C@H]1[C@@H](NC(=O)c2cccc(C)c2)CC[C@@]23CCCN2C(=O)CCC[C@@H]13	x	n	n	x	n	x	x	x
COc1ccc(S(=O)(=O)N2CCCCCC2)cc1NC(=O)Cc1cc(OC)c(OC)c(OC)c1	n	n	n	n	n	n	x	x
Cc1ccccc1N(CC(=O)NC1CCCCC1)C(=O)c1csnn1	n	n	n	n	n	n	x	x
CC(=O)Nc1cccc(NC(C)=O)n1	n	n	n	n	n	n	x	x
O=C(Cc1ccccc1[N+](=O)[O-])N1CCN(c2ccccc2F)CC1	n	n	n	61	n	n	n	n
CCOC(=O)C1=C(C)N(C)C(=S)NC1c1cccc(Cl)c1Cl (stereo not drawn)	n	n	n	n	n	n	x	x
Cc1ccc(CN2CCC[C@]3(N[C@H](c4ccccc4)[C@@H]4C(=O)N(Cc5ccccc5)C(=O)[C@@H]43)C2=O)cc1	x	n	n	x	n	x	x	x
CN1[C@H](Cc2ccccc2)COc2cc(N3CCCC3)ccc2S1(=O)=O	x	n	n	x	n	x	x	x
